PKD1 kinase inh: inhibitors of human PKD1 kinase; inhibition, % (concentration not given with the values); 200,000 compounds, 0.056% hits; PKD1 kinase fluorescence polarization assay
Arbovirus inh: antivirals against arbovirus infection. arbovirus infection cell-based antiviral screen. inhibition, % at 10 µM. 200,000 compounds, 0.37% hits; in the data active = inhibition above about 30%
CHOP inh: blocks CHOP induction under ER stress; CHO-K1 CHOP-promoter luciferase, tunicamycin-induced, 15-18 h; inhibition, % at 10 µM; 220,000 compounds, 3.8% hits;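 active = compounds that reduced the stress-induced luciferase reporter signal by more than about 70% of percent inhibition, limit read from the data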;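 also: 0% = tunicamycin plus vehicle and 100% = wells without tunicamycin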
Rad51 HR inh: Rad51 (human) homologous recombination inhibition | Q06609 | hRad51 DNA strand exchange, fluorescence dequenching | inhibition, % at 10 µM | 200,000 compounds, 0.085% hits | AID 1385;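 active = inhibition above 40% at the single screening dose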;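 also: 0% = DMSO control wells and 100% = blanks with heterologous ssDNA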
Target sequence (Q06609 whole entry, looked up): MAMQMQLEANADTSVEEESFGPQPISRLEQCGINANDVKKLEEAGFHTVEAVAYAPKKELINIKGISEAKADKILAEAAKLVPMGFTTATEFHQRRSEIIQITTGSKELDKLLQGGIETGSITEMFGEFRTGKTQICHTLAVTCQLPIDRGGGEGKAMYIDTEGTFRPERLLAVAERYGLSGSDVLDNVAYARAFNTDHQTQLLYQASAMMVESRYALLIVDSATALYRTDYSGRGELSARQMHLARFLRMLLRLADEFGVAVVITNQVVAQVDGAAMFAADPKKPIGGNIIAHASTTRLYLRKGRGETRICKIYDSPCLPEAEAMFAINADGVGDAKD
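Material: human Rad51–ssDNA filaments; Probe or stimulus: labelled 47-mer dsDNA for strand exchange; Doses: single 10 µM dose; Incubation: 37 °C 15-min filament assembly, 30-min compound preincubation, 15-min exchange; Technique: FRET fluorescence dequenching, excitation 485 nm, emission 520 nm; Measure: Fluorescence-based percent inhibition, control- and blank-normalised; Benchmarks: plate control and blank wells.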
Wee1 degr inh: human Wee1 degradation inhibition, primary screen; AID 1321; P30291; 220,000 compounds, 1.2% hits; reporter increase, % at 5 µM; HeLa Luc-Wee1K328M stability, luciferase luminescence; 100% = proteasome inhibitor MG132 effect;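 active = activation above the mean of all tested compounds plus 3 SD, set per screening run, cut at about 8.8% in these data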;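 also: cells exposed to compound for 20 h before luminescence read; 0% = DMSO alone and 100% = MG132 at 30 µM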
Lmaj promast: reduces viability of Leishmania major promastigotes; resazurin fluorescence viability; 200,000 compounds, 9% hits; inhibition, % at 10 µM;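 also: promastigotes grown with compound for 44 hours at 28 °C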
* marks the source's active call; other numbers are inactive results; / = not tested or not shown; ! = repeats disagree. Hits are enriched below; roughly 12% of the tested compounds scored in any of these assays. Rule as the data show it, unless noted: active = inhibition above about 50%; inactive = the rest.

SMILES	PKD1 kinase inh	Arbovirus inh	CHOP inh	Rad51 HR inh	Wee1 degr inh	Lmaj promast
COc1ccc(C(=O)/C=C/Nc2ccc(S(=O)(=O)Nc3ncccn3)cc2)cc1	-4.6	3.7	-3.9	0.7	6.2	-6.1
CCN(CC)S(=O)(=O)c1ccc(C(=O)Nc2nnc(-c3ccco3)o2)cc1	9.8	2.0	5.1	7.2	0.6	91.9*
COc1ccccc1CN1C[C@@H]2C[C@@H](c3cccc(C)c3)N3CCC[C@@]23C1=O	-7.5	3.1	22.0	/	0.6	7.3
Cc1c2ccccc2nc2c(F)c(N(C)C)c(F)c(F)c12	7.0	-6.7	9.0	-42.4	1.4	8.2
CN1CCN(C(=O)c2cc(-c3ccccc3)on2)CC1	-17.1	-0.8	23.3	7.7	-0.8	70.0*
COc1ccc(C(c2nnnn2C2CCCCC2)N2CCN(C)CC2)c(OC)c1 (stereo unspecified)	-9.0	5.5	15.2	1.4	7.0	5.0
C/C(=N\NC(=O)CC#N)C1COc2ccccc2O1 (stereo unspecified)	2.7	0.2	2.8	-0.7	1.3	-5.6
Cc1nc2c(-c3ccccc3)c(C)nn2c(SCC(N)=O)c1Cc1ccccc1	/	/	28.4	18.6	-1.3	/
Cc1nn2c(-c3ccccn3)ccnc2c1Cl	1.8	6.8	-8.9	3.9	1.0	-9.2
O=C(/C=C/c1ccnc2ccccc12)c1cccs1	-4.0	-3.2	-12.8	-3.0	1.7	99.8*
c1ccc(Oc2nc3ccccc3n3cccc23)cc1	-12.6	4.7	70.5*	-10.4	-0.6	4.3
O=c1c(Oc2ccccc2Br)c(C(F)(F)F)oc2c(CN3CCCC3)c(O)ccc12	1.6	-0.3	12.4	-3.5	-1.8	85.7*
COc1ccc(NC2=NCC(Cc3ccc(Br)cc3)S2)cc1 (stereo unspecified)	-2.3	-12.1	44.3	2.7	2.4	87.7*
CCOC(=O)Cn1c(S(=O)(=O)Cc2ccccc2Cl)nc(-c2ccccc2)c1-c1ccccc1	-15.2	-8.8	70.1*	-0.6	1.3	39.3
O=C(c1ccccn1)N1N=C2/C(=C/c3ccc(F)cc3)CCCC2C1c1ccc(F)cc1 (stereo unspecified)	4.3	-9.1	19.7	-4.2	-2.4	17.9
COc1ccc(C(=O)N/C(N)=N/c2nc3ccccc3o2)cc1	-10.0	-3.9	58.4	-0.2	0.8	-1.2
CCOC(=O)C1CCN(C(=O)C(C)c2ccc([N+](=O)[O-])cc2)CC1 (stereo unspecified)	-2.5	6.3	5.0	14.9	0.6	-6.7
COC(=O)c1cc(=O)n(-c2ccc(C(F)(F)F)cc2)[nH]1	/	/	29.8	18.3	1.1	/
CN(C)S(=O)(=O)c1cc(NC(=O)CSc2nn(-c3ccc(Cl)cc3)c(=S)s2)ccc1Cl	-5.8	-16.9	47.6	3.7	-1.2	92.7*
CC(C)(C)c1ccc(-c2nnc(SCCC#N)n2C2CCCC2)cc1	-4.3	-21.7	71.5*	5.8	-0.3	4.9
COC(=O)C(NC(=O)CSc1nc(N)cc(=O)[nH]1)c1ccccc1 (stereo unspecified)	2.5	2.5	4.8	-9.6	3.1	-10.5
CC(C)(C)NCC(O)CON=C1c2ccccc2-c2ccccc21 (stereo unspecified)	1.6	-22.2	-7.8	/	3.4	98.8*
CC(=O)Nc1ccccc1OCC(=O)NCC(F)(F)F	4.2	0.4	18.1	16.7	-2.1	10.1
CC1Cc2ccccc2N1CC(=O)NC(=O)NCc1ccco1 (stereo unspecified)	-9.5	17.5	12.1	2.6	0.2	96.7*
Cc1ccc2[nH]c3c(N4CCN(Cc5ccc6c(c5)OCO6)CC4)ncnc3c2c1	15.3	-28.6	62.9	/	-2.7	62.1*
SMILES	PKD1 kinase inh	Arbovirus inh	CHOP inh	Rad51 HR inh	Wee1 degr inh	Lmaj promast
CCCCCCC1CC(CCC(=O)Nc2ccc([N+](=O)[O-])cc2)C(=O)O1 (stereo unspecified)	-6.6	2.4	84.3*	1.8	0.5	-9.8
CC1(C)Cc2ccccc2-c2nnc(SCC(=O)N3CCc4ccccc43)n21	8.0	-14.8	76.7*	1.2	3.2	13.8
COc1ccc(OC)c2sc(NC(=O)c3ccc(Br)s3)nc12	-3.2	3.1	91.4*	-4.1	1.1	-7.1
Cc1ccc[n+](CC(=O)c2ccc(-c3ccccc3)cc2)c1	-3.8	-4.0	2.4	-13.9	0.4	100.2*
Cc1ccc(C(=O)Nc2ccc(S(=O)(=O)N3CCOCC3)cc2)cc1	8.6	-4.3	4.5	1.0	0.6	-3.0
CCOc1ccc(/C=C2\SC(=S)N(Nc3ccccc3)C2=O)cc1OC	-0.6	-13.7	81.7*	-13.0	-1.4	-2.0
COc1cc(C)c(S(=O)(=O)N2CCOCC2)cc1C(C)C	-5.9	-1.2	30.9	6.7	1.7	0.8
c1ccc(CN2C3=NCCN3c3ccccc32)cc1	-6.3	5.5	-4.8	/	-1.1	-6.3
COc1ccccc1-c1coc2cc(OC(=O)/C=C/c3ccccc3)ccc2c1=O	-4.5	8.3	18.0	-4.5	-0.3	-4.5
C=CCONC(=O)c1cc(OCC(F)(F)F)ccc1OCC(F)(F)F	-0.5	-2.4	71.2*	-4.5	-1.1	-0.6
COc1ccc(/C=N/Nc2nc(Nc3ccccc3)nc(N3CCCCC3)n2)cc1OC	-7.5	-13.5	-15.7	8.7	-0.3	98.4*
O=C(Nc1ccc(F)cc1)NC1CCN(Cc2ccccc2)CC1	-1.7	1.9	4.5	-3.7	0.9	54.8*
O=[N+]([O-])c1cnc(Sc2ccncn2)s1	/	/	106.5*	2.3	-0.7	/
Fc1ccc(-c2ccc(/C=N\n3cnnc3)o2)cc1Cl	-12.9	0.7	22.5	3.1	-3.1	95.0*
CCN(CC)S(=O)(=O)c1cc(NC(=O)Cn2ncc(Cl)c(Cl)c2=O)ccc1C	/	/	52.7	-3.6	3.6	/
S=C1NCN(Cc2cccnc2)CN1c1cccc2ccccc12	/	/	8.0	13.2	0.7	/
Cc1ccc(N2C(=O)C3CC(c4ccccc4)=C4C5C=CC(C6C(=O)N(c7ccc(C)cc7C)C(=O)C56)C4C3C2=O)c(C)c1 (stereo unspecified)	-1.0	-1.0	20.5	-8.3	1.2	77.8*
COc1ccccc1CN=C1Nc2ccccc2CS1	-3.7	21.1	-11.2	5.0	0.1	36.1
CC(=O)c1c(C)[nH]c(C(=O)NCc2cccc(Cl)c2)c1C	2.4	-12.8	-16.9	-6.2	-0.6	-1.4
C=CCn1c(SCc2cc(C(C)=O)ccc2OCC)nc2ccccc2c1=O	9.8	-6.3	-1.1	0.8	7.6	96.7*
CCOc1ccccc1NC(=S)NCC1CCCO1 (stereo unspecified)	-1.2	12.1	3.4	-2.9	4.0	50.9*
CCN(CC)c1ccc(NC(=O)c2cnc3ccccn3c2=O)c(C)c1	-8.1	2.1	80.8*	2.6	-2.5	6.4
C=C(C)CN=C1NN=C(c2cc(C)n(-c3ccc(C)cc3)c2C)CS1	-11.8	4.9	74.5*	11.6	-0.9	91.1*
COC(=O)c1ccc(Cn2cnc3c(sc4nc(N5CCOCC5)c5c(c43)CCCC5)c2=O)o1	-9.2	-18.3	39.1	-2.7	-0.8	7.4
COc1ccccc1CNCC(O)(c1ccc(Cl)cc1)c1ccc(Cl)cc1	0.8	-36.6	60.2	4.7	3.1	100.5*

Source: PubChem BioAssay
